Measurements published in ChEMBL document CHEMBL3124843, “Synthesis, cytostatic, antimicrobial, and anti-HCV activity of 6-substituted 7-(het)aryl-7-deazapurine ribonucleosides” (J Med Chem, 2014).
Active and inactive are the calls of the source. How the calls were made is not given here.

Tests used:
HCT-116 [1] = assay: Cytostatic activity against p53-deficient human HCT116 cells after 72 hrs by MTT assay; assay type: functional, cell-based; conditions: HCT-116, 72 h
In short: (§1)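 IC50 is the concentration that cuts cell growth by 50%, read by quantitative metabolic MTT staining after a 3-day treatment. The resistant sublines were made by raising the concentration of the cytotoxic drug step by step. CEM-DNR-bulk (daunorubicin-selected) stably overexpresses mrp-1. K562-TAX (paclitaxel-selected) expresses only mdr-1. HCT116p53−/− carries null p53 alleles. BJ and MRC-5 are nonmalignant fibroblasts.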

Candida albicans = assay: Antifungal activity against Candida albicans after 48 hrs; assay type: functional, organism-based
[2] = Cytostatic activity against human CEM-DNR-bulk cells after 72 hrs by MTT assay; assay type: functional, cell-based; in short: as §1
MRC5 = assay: Cytostatic activity against human MRC5 cells after 72 hrs by MTT assay; assay type: ADME, cell-based; conditions: MRC5, 72 h; in short: as §1
A549 = assay: Cytostatic activity against human A549 cells after 72 hrs by MTT assay; assay type: functional, cell-based; conditions: A549, 72 h; in short: as §1
K562 [3] = assay: Cytostatic activity against paclitaxel-resistant human K562 cells after 72 hrs by MTT assay; assay type: functional, cell-based; conditions: K562, 72 h; in short: as §1
[4] = Cytotoxicity against human HuH7 cells infected with Hepatitis C virus subtype 1b; assay type: cell-based, Huh-7
Pseudomonas aeruginosa [5] = assay: Antibacterial activity against Pseudomonas aeruginosa CCM 3955 after 24 hrs; assay type: functional, organism-based
Escherichia coli [6] = assay: Antibacterial activity against Escherichia coli CCM 3954 after 24 hrs; assay type: functional, organism-based
Hepatitis C virus [7] = assay: Antiviral activity against Hepatitis C virus subtype 1b infected in human HuH7 cells; assay type: functional, organism-based, Hepacivirus hominis; conditions: genotype 1b, Huh-7
Candida tropicalis = assay: Antifungal activity against Candida tropicalis after 48 hrs; assay type: functional, organism-based
HCT-116 [8] = assay: Cytostatic activity against human HCT116 cells after 72 hrs by MTT assay; assay type: functional, cell-based; conditions: HCT-116, 72 h; in short: as §1
Hepatitis C virus [9] = assay: Antiviral activity against Hepatitis C virus subtype 2a infected in human HuH7 cells; assay type: functional, organism-based, Hepacivirus hominis; conditions: genotype 2a, Huh-7
Enterococcus faecalis = assay: Antibacterial activity against Enterococcus faecalis CCM 4224 after 24 hrs; assay type: functional, organism-based
Staphylococcus aureus [10] = assay: Antibacterial activity against methicillin-resistant Staphylococcus aureus MRSA 4591 after 24 hrs; assay type: functional, organism-based
Staphylococcus aureus [11] = assay: Antibacterial activity against Staphylococcus aureus CCM 3953 after 24 hrs; assay type: functional, organism-based
HL-60 = assay: Antiproliferative activity against human HL60 cells after 72 hrs by XTT assay; assay type: functional, cell-based; conditions: HL-60, 72 h
In short: (§2)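 Antiproliferative test on HL-60 promyelocytic leukemia and HeLa S3 cervical carcinoma cells growing in liquid suspension.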

[12] = Antiproliferative activity against human HeLaS3 cells after 72 hrs by XTT assay; assay type: functional, cell-based; conditions: HeLa S3, 72 h; in short: as §2
K562 [13] = assay: Cytostatic activity against human K562 cells after 72 hrs by MTT assay; assay type: functional, cell-based; conditions: K562, 72 h; in short: as §1
CCRF-CEM = assay: Cytostatic activity against human CCRF-CEM cells after 72 hrs by MTT assay; assay type: functional, cell-based; in short: as §1
HepG2 = assay: Antiproliferative activity against human HepG2 cells after 72 hrs by XTT assay; assay type: functional, cell-based; conditions: HepG2, 72 h
Candida parapsilosis = assay: Antifungal activity against Candida parapsilosis after 48 hrs; assay type: functional, organism-based
Pseudomonas aeruginosa [14] = assay: Antibacterial activity against multi-resistant Pseudomonas aeruginosa A/16575 after 24 hrs; assay type: functional, organism-based
BJ = assay: Cytostatic activity against human BJ cells after 72 hrs by MTT assay; assay type: ADME, cell-based; in short: as §1
Escherichia coli [15] = assay: Antibacterial activity against multi-resistant Escherichia coli C/16702 after 24 hrs; assay type: functional, organism-based
[16] = system: Staphylococcus haemolyticus; assay: Antibacterial activity against methicillin-resistant Staphylococcus haemolyticus A/16568 after 24 hrs; assay type: functional, organism-based
[17] = Cytotoxicity against human HuH7 cells infected with Hepatitis C virus subtype 2a; assay type: cell-based, Huh-7
Pichia kudriavzevii = assay: Antifungal activity against Candida crusei after 48 hrs; assay type: functional, organism-based

| Compound | IC50 (HCT-116 [1]) [µM] | Activity (Candida albicans) | IC50 [2] [µM] | IC50 (MRC5) [µM] | IC50 (A549) [µM] | IC50 (K562 [3]) [µM] | CC50 [4] [µM] | Activity (Pseudomonas aeruginosa [5]) | Activity (Escherichia coli [6]) | EC50 (Hepatitis C virus [7]) [µM] | Activity (Candida tropicalis) | IC50 (HCT-116 [8]) [µM] | EC50 (Hepatitis C virus [9]) [µM] | Activity (Enterococcus faecalis) | Activity (Staphylococcus aureus [10]) | Activity (Staphylococcus aureus [11]) | IC50 (HL-60) [µM] | IC50 [12] [µM] | IC50 (K562 [13]) [µM] | IC50 (CCRF-CEM) [µM] | other results |
| --- | --- | --- | --- | --- | --- | --- | --- | --- | --- | --- | --- | --- | --- | --- | --- | --- | --- | --- | --- | --- | --- |
| COc1ncnc2c1c(-c1cc3ccccc3o1)cn2[C@@H]1O[C@H](CO)[C@@H](O)[C@H]1O | 14.5 | inactive | 10.8 | 65.6 | 17.7 | 13.1 | > 44 | inactive | inactive | 2.64 | inactive | 13.8 | 10.2 | inactive | inactive | inactive | 4.47 | 9.24 | 20.9 | 5.37 | IC50 (HepG2): > 20 µM; Activity (Candida parapsilosis): inactive; Activity (Pseudomonas aeruginosa [14]): inactive; IC50 (BJ): 22.4 µM; Activity (Escherichia coli [15]): inactive; Activity [16]: inactive; CC50 [17]: > 44 µM; Activity (Pichia kudriavzevii): inactive |
| O=c1[nH]cnc2c1c(-c1cccs1)cn2[C@@H]1O[C@H](CO)[C@@H](O)[C@H]1O | > 20 | inactive | > 20 | > 100 | > 20 | > 20 | > 44 | inactive | inactive | > 44 | inactive | > 20 | > 44 | inactive | inactive | inactive | > 20 | > 20 | > 20 | > 20 | IC50 (HepG2): > 20 µM; Activity (Candida parapsilosis): inactive; Activity (Pseudomonas aeruginosa [14]): inactive; IC50 (BJ): > 100 µM; Activity (Escherichia coli [15]): inactive; Activity [16]: inactive; CC50 [17]: > 44 µM; Activity (Pichia kudriavzevii): inactive |
| Cc1ncnc2c1c(-c1cc3ccccc3o1)cn2[C@@H]1O[C@H](CO)[C@@H](O)[C@H]1O | > 20 | inactive | > 20 | 84.4 | > 20 | > 20 | > 44 | inactive | inactive | 6.76 | inactive | > 20 | 40.2 | inactive | inactive | inactive | > 20 | > 20 | 19.5 | 17.3 | IC50 (HepG2): > 20 µM; Activity (Candida parapsilosis): inactive; Activity (Pseudomonas aeruginosa [14]): inactive; IC50 (BJ): 93.9 µM; Activity (Escherichia coli [15]): inactive; Activity [16]: inactive; CC50 [17]: > 44 µM; Activity (Pichia kudriavzevii): inactive |
| CSc1ncnc2c1ccn2[C@@H]1O[C@H](CO)[C@@H](O)[C@H]1O | > 20 | inactive | 3.61 | > 100 | > 20 | 0.1 | > 44 | inactive | inactive | 29.9 | inactive | > 20 | > 44 | inactive | inactive | inactive | 7.19 | 11.9 | > 20 | > 20 | IC50 (HepG2): > 20 µM; Activity (Candida parapsilosis): inactive; Activity (Pseudomonas aeruginosa [14]): inactive; IC50 (BJ): > 100 µM; Activity (Escherichia coli [15]): inactive; Activity [16]: inactive; CC50 [17]: > 44 µM; Activity (Pichia kudriavzevii): inactive |
| Cc1nc(N)c2c(-c3ccsc3)cn([C@@H]3O[C@H](CO)[C@@H](O)[C@H]3O)c2n1 | > 20 | inactive | > 20 | > 100 | > 20 | > 20 | > 44 | inactive | inactive | 28.7 | inactive | > 20 | > 44 | inactive | inactive | inactive | > 20 | > 20 | > 20 | > 20 | IC50 (HepG2): > 20 µM; Activity (Candida parapsilosis): inactive; Activity (Pseudomonas aeruginosa [14]): inactive; IC50 (BJ): > 100 µM; Activity (Escherichia coli [15]): inactive; Activity [16]: inactive; CC50 [17]: > 44 µM; Activity (Pichia kudriavzevii): inactive |
| O=c1[nH]cnc2c1c(-c1ccco1)cn2[C@@H]1O[C@H](CO)[C@@H](O)[C@H]1O | > 20 | inactive | > 20 | > 100 | > 20 | 17.8 | > 44 | inactive | inactive | > 44 | inactive | 18.3 | > 44 | inactive | inactive | inactive | 2.2 | 5.78 | 15.5 | > 20 | IC50 (HepG2): > 15 µM; Activity (Candida parapsilosis): inactive; Activity (Pseudomonas aeruginosa [14]): inactive; IC50 (BJ): > 100 µM; Activity (Escherichia coli [15]): inactive; Activity [16]: inactive; CC50 [17]: > 44 µM; Activity (Pichia kudriavzevii): inactive |
| CNc1ncnc2c1c(-c1cccs1)cn2[C@@H]1O[C@H](CO)[C@@H](O)[C@H]1O | > 20 | inactive | > 20 | > 100 | > 20 | > 20 | > 44 | inactive | inactive | > 44 | inactive | > 20 | > 44 | inactive | inactive | inactive | > 20 | > 20 | > 20 | > 20 | IC50 (HepG2): > 20 µM; Activity (Candida parapsilosis): inactive; Activity (Pseudomonas aeruginosa [14]): inactive; IC50 (BJ): > 100 µM; Activity (Escherichia coli [15]): inactive; Activity [16]: inactive; CC50 [17]: > 44 µM; Activity (Pichia kudriavzevii): inactive |
| O=c1[nH]cnc2c1c(-c1cc3ccccc3o1)cn2[C@@H]1O[C@H](CO)[C@@H](O)[C@H]1O | > 20 | inactive | > 20 | > 100 | > 20 | > 20 | > 44 | inactive | inactive | 7.21 | inactive | > 20 | 17.4 | inactive | inactive | inactive | > 20 | > 20 | > 20 | > 20 | IC50 (HepG2): > 20 µM; Activity (Candida parapsilosis): inactive; Activity (Pseudomonas aeruginosa [14]): inactive; IC50 (BJ): 62.7 µM; Activity (Escherichia coli [15]): inactive; Activity [16]: inactive; CC50 [17]: > 44 µM; Activity (Pichia kudriavzevii): inactive |
| Cc1nc(N)c2c(-c3ccco3)cn([C@@H]3O[C@H](CO)[C@@H](O)[C@H]3O)c2n1 | > 20 | inactive | > 20 | > 100 | > 20 | > 20 | > 44 | inactive | inactive | > 44 | inactive | > 20 | > 44 | inactive | inactive | inactive | > 20 | > 20 | > 20 | > 100 | IC50 (HepG2): > 20 µM; Activity (Candida parapsilosis): inactive; Activity (Pseudomonas aeruginosa [14]): inactive; IC50 (BJ): > 100 µM; Activity (Escherichia coli [15]): inactive; Activity [16]: inactive; CC50 [17]: > 44 µM; Activity (Pichia kudriavzevii): inactive |
